According to ChEMBL document CHEMBL4190402, “Development of a Novel Human Parathyroid Hormone Receptor 1 (hPTHR1) Agonist (CH5447240), a Potent and Orally Available Small Molecule for Treatment of Hypoparathyroidism” (J Med Chem, 2018):
Converted amounts (≈) assume the structure as drawn. The source made the active and inactive calls. The rule behind the calls is not given here.

Experiments:
[1] = system: LLC-PK1; test: Induction of cAMP production in porcine LLC-PK1 cells after 20 mins by enzyme immunoassay; assay type: functional, cell-based; settings: Sus scrofa
Outline: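 Counter-screen on parent LLC-PK1 cells lacking hPTHR1. Conditions match the HKRK-B7 assay: 20 min at 37°C in IBMX-containing assay medium, then cAMP read by EIA.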

[2] = biological target: T1, Parathyroid hormone/parathyroid hormone-related peptide receptor (Homo sapiens) (UniProt Q03431); test: (§1) Agonist activity at human PTHR1 expressed in HKRKB7 cells assessed as accumulation of intracellular cAMP after 20 mins by enzyme immunoassay; assay type: functional, cell-based
T1 sequence (whole entry): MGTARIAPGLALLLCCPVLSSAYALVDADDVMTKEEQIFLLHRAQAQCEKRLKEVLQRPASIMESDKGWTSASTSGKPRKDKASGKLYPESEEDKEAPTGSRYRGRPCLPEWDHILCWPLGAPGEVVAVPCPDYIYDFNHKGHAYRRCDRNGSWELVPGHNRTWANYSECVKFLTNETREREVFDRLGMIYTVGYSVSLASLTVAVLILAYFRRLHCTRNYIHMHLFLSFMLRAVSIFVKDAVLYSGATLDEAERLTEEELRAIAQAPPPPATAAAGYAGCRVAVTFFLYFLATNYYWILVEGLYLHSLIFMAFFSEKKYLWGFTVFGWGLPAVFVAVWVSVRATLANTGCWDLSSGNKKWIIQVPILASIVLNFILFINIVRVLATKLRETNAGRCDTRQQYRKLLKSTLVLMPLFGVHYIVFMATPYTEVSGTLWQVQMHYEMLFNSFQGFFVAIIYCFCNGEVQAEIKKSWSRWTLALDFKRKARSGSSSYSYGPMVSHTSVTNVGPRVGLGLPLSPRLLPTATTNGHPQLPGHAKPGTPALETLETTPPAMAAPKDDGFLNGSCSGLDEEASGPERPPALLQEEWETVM
Outline: (§2)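 HKRK-B7 cells (LLC-PK1 stably expressing hPTHR1), 1.0 x 10^3 per well, seeded overnight, then exposed to serially diluted compound in McCoy's 5A with 2 mg/ml BSA, 1 mmol/l IBMX and 2 mmol/l HEPES for 20 min at 37°C. Cells washed, frozen, lysed in 50 mmol/l HCl, cAMP read by EIA.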

[3] = biological target: T1, Parathyroid hormone/parathyroid hormone-related peptide receptor (Homo sapiens); test: Agonist activity at human PTHR1 expressed in HKRKB7 cells assessed as accumulation of intracellular cAMP at 1 mM after 20 mins by enzyme immunoassay relative to human PTH (1 to 34 residues); assay type: functional, cell-based; outline: as §2
[4] = Intrinsic clearance in human liver microsomes assessed per mg protein at 1 uM after 30 mins in absence of NADPH by LC-MS/MS analysis; assay type: ADME, microsome; settings: liver microsomes, read-out: CLH
[5] = Solubility of the compound in PBS at pH 6.5 at 1 mM by HPLC-UV analysis; assay type: physicochemical; settings: for solubility at 1000 µM: PBS, pH 6.5; for solubility: buffer, pH 6.5, 1000 µM, BLD = below limit of detection
Outline: (§3)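 A 1 mM DMSO stock (50 µL) was freeze-dried, then the residue taken up in 50 mM PBS pH 6.5 or FaSSIF pH 6.5. Sonicated 10 min, shaken 2 h, centrifuged, filtered. Filtrate concentration determined by HPLC-UV against each compound's calibration curve.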

[6] = Intrinsic clearance in human liver microsomes assessed per mg protein at 1 uM after 30 mins in presence of NADPH by LC-MS/MS analysis; assay type: ADME, microsome; settings: read-out: CLH
[7] = biological target: T2, Parathyroid hormone/parathyroid hormone-related peptide receptor (Homo sapiens, UniProt Q03431); test: as §1; assay type: functional, cell-based; outline: as §2
T2 sequence (Q03431 whole entry): T1 sequence (whole entry)

[8] = Solubility of the compound in FaSSIF at 1 mM by HPLC-UV analysis; assay type: physicochemical; settings: for solubility at 1000 µM: FaSSIF; outline: as §3
[9] = system: Rattus norvegicus; test: In vivo agonist activity at PTHR1 in Crl:CD(SD) rat TPTX model assessed as decrease in serum phosphorus levels 9 nmol/kg, sc administered as single dose measured after 24 hrs by xanthine oxidase method; assay type: functional, organism-based
Outline: (§4)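 Female 6-week-old Crl:CD(SD) rats after surgical TPTX; those with serum Ca <8.0 mg/dl at day 5 were used, and treatment began day 6. Single sc dose of hPTH(1-34) at 9 nmol/kg, or phosphate-citrate buffer pH 6.0 vehicle, n=5 per group. Jugular blood taken under isoflurane before dosing and at 0.5–24 h. Serum Ca measured by o-CPC, Pi by xanthine oxidase. Mean ± SEM.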

[10] = system: Rattus norvegicus; test: In vivo agonist activity at PTHR1 in Crl:CD(SD) rat TPTX model assessed as increase in serum calcium levels at 9 nmol/kg, sc administered as single dose measured after 24 hrs by o-cresolphthalein complexone method; assay type: functional, organism-based; outline: as §4

Structure (SMILES)	EC20 [2]	Activity [3]	microsomal CLint at 1 µM [6]	EC50 [7]	Activity [1]	other results
O=C1NC(C2CCCCC2)=NC12CCN(S(=O)(=O)Cc1ccccc1)CC2	> 1000 µM	–	–	–	inactive	–
CC(=O)Nc1ccc(CCS(=O)(=O)N2CCC3(CC2)N=C(C2CCCCC2)NC3=O)c(C)c1	11 µM	–	46 µL/min/mg	50 µM	inactive	microsomal CLint at 1 µM [4]: 33 µL/min/mg; solubility at 1000 µM [5]: 280 µg/mL (≈ 590 µM); solubility at 1000 µM [8]: 400 µg/mL (≈ 843 µM)
O=C1NC(C2CCCCC2)=NC12CCN(S(=O)(=O)CCc1cccc3ccccc13)CC2	15 µM	–	300 µL/min/mg	–	inactive	solubility [5]: Bld; solubility at 1000 µM [8]: 3.1 µg/mL (≈ 6.83 µM)
O=C1NC(C2CCCCC2)=NC12CCN(S(=O)(=O)CCc1ccccc1)CC2	240 µM	–	–	–	inactive	–
Cc1cc(N(C)C(N)=O)cc(C)c1CCS(=O)(=O)N1CCC2(CC1)N=C(C1CCCCC1)NC2=O	8.1 µM	–	23 µL/min/mg	67 µM	inactive	solubility at 1000 µM [5]: 290 µg/mL (≈ 576 µM); solubility at 1000 µM [8]: 450 µg/mL (≈ 893 µM)
CC(=O)Nc1cc(C)c(CCS(=O)(=O)N2CCC3(CC2)N=C(C2CCCCC2)NC3=O)c(C)c1	6.4 µM	–	39 µL/min/mg	26 µM	inactive	microsomal CLint at 1 µM [4]: 18 µL/min/mg; solubility at 1000 µM [5]: 8 µg/mL (≈ 16.4 µM); solubility at 1000 µM [8]: 38 µg/mL (≈ 77.8 µM)
CC[C@H](C)[C@H](NC(=O)[C@H](CCC(=O)O)NC(=O)[C@H](CO)NC(=O)[C@@H](NC(=O)[C@@H](N)CO)C(C)C)C(=O)N[C@@H](CCC(N)=O)C(=O)N[C@@H](CC(C)C)C(=O)N[C@@H](CCSC)C(=O)N[C@@H](Cc1cnc[nH]1)C(=O)N[C@@H](CC(N)=O)C(=O)N[C@@H](CC(C)C)C(=O)NCC(=O)N[C@@H](CCCCN)C(=O)N[C@@H](Cc1cnc[nH]1)C(=O)N[C@@H](CC(C)C)C(=O)N[C@@H](CC(N)=O)C(=O)N[C@@H](CO)C(=O)N[C@@H](CCSC)C(=O)N[C@@H](CCC(=O)O)C(=O)N[C@@H](CCCNC(=N)N)C(=O)N[C@H](C(=O)N[C@@H](CCC(=O)O)C(=O)N[C@@H](Cc1c[nH]c2ccccc12)C(=O)N[C@@H](CC(C)C)C(=O)N[C@@H](CCCNC(=N)N)C(=O)N[C@@H](CCCCN)C(=O)N[C@@H](CCCCN)C(=O)N[C@@H](CC(C)C)C(=O)N[C@@H](CCC(N)=O)C(=O)N[C@@H](CC(=O)O)C(=O)N[C@H](C(=O)N[C@@H](Cc1cnc[nH]1)C(=O)N[C@@H](CC(N)=O)C(=O)N[C@@H](Cc1ccccc1)C(=O)O)C(C)C)C(C)C	–	–	–	–	–	Activity [9]: Active; Activity [10]: Active
Cc1ccccc1CCS(=O)(=O)N1CCC2(CC1)N=C(C1CCCCC1)NC2=O	30 µM	–	100 µL/min/mg	> 1000 µM	inactive	solubility at 1000 µM [5]: 11 µg/mL (≈ 26.3 µM); solubility at 1000 µM [8]: 15 µg/mL (≈ 35.9 µM)
O=C1NC(c2ccc(Cl)cc2Cl)=NC12CCN(S(=O)(=O)CCc1cccc3ccccc13)CC2	150 µM	–	–	–	inactive	–
O=C1NC(C2CCCCC2)=NC12CCN(S(=O)(=O)CCc1ccncc1)CC2	> 1000 µM	–	–	–	inactive	–
Cc1cc(N2CCNC2=O)cc(C)c1CCS(=O)(=O)N1CCC2(CC1)N=C(C1CCCCC1)NC2=O	240 µM	–	62 µL/min/mg	> 1000 µM	inactive	microsomal CLint at 1 µM [4]: 3.4 µL/min/mg; solubility [5]: Bld; solubility ([8]; simulated gi fluid, 1000 µM, BLD = below limit of detection): Bld
O=C1NC(C2CCCCC2)=NC12CCN(S(=O)(=O)c1cccc3ccccc13)CC2	220 µM	–	–	–	inactive	–

Now from value to molecule, other results behind:

EC20 [2]	Activity [3]	microsomal CLint at 1 µM [6]	EC50 [7]	Structure (SMILES)	Activity [1]	other results
–	22%	–	–	O=C1NC(c2ccc(Cl)cc2)=NC12CCN(S(=O)(=O)c1cccc(Cl)c1)CC2	inactive	–
140 µM	45%	–	–	O=C1NC(C2CCCCC2)=NC12CCN(S(=O)(=O)c1cccc(Cl)c1)CC2	inactive	–
–	1.3%	–	–	O=C(O)c1ccc(C2=NC3(CCN(S(=O)(=O)c4cccc(Cl)c4)CC3)C(=O)N2)cc1	inactive	–
530 µM	23%	–	> 1000 µM	O=C1NC(c2ccc(Cl)cc2Cl)=NC12CCN(S(=O)(=O)c1cccc(Cl)c1)CC2	inactive	–
–	35%	–	–	C[C@H]1CC[C@H](C2=NC3(CCN(S(=O)(=O)c4cccc(Cl)c4)CC3)C(=O)N2)CC1	inactive	–
–	1.9%	–	–	O=C1NC(c2ccccc2)=NC12CCN(S(=O)(=O)c1cccc(Cl)c1)CC2	inactive	–
–	1%	–	–	O=C1NC(c2ccncc2)=NC12CCN(S(=O)(=O)c1cccc(Cl)c1)CC2	inactive	–
–	18%	–	–	O=C1NC(c2ccccc2Cl)=NC12CCN(S(=O)(=O)c1cccc(Cl)c1)CC2	inactive	–
